Assay results from ChEMBL document CHEMBL4152188, “Design, synthesis and biological evaluation of C(4) substituted monobactams as antibacterial agents against multidrug-resistant Gram-negative bacteria” (Eur J Med Chem, 2018).

Legend:
Type in all cases: functional
Klebsiella pneumoniae [1] = assay: Antibacterial activity against KPC-2 producing Klebsiella pneumoniae isolate 209735 after 18 hrs in presence of BPL by CLSI broth microdilution method; conditions: isolate 209735, 18 h
Outline: (§1)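 CLSI broth microdilution against clinical isolates (ESBL E. coli, KPC-2 MDR K. pneumoniae, IMP-4 MDR P. aeruginosa; five per species). Iron limitation: Mueller-Hinton broth supplemented with 16 mg/liter 2,2'-bipyridyl to complex iron and induce iron uptake systems. Read-out: MIC.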

Pseudomonas aeruginosa [2] = assay: Antibacterial activity against IMP-4 producing Pseudomonas aeruginosa isolate 207272 after 18 hrs by CLSI broth microdilution method; conditions: isolate 207272, 18 h
Pseudomonas aeruginosa [3] = assay: Antibacterial activity against IMP-4 producing Pseudomonas aeruginosa isolate 207272 after 18 hrs in presence of BPL by CLSI broth microdilution method; conditions: isolate 207272, 18 h; outline: as §1
Escherichia coli [4] = assay: Selectivity index, ratio of MIC for against extended-spectrum beta-lactamase producing Escherichia coli isolate 212648 to MIC for extended-spectrum beta-lactamase producing Escherichia coli isolate 212648 in presence of BPL
Escherichia coli [5] = assay: Selectivity index, ratio of MIC for against extended-spectrum beta-lactamase producing Escherichia coli isolate 208687 to MIC for extended-spectrum beta-lactamase producing Escherichia coli isolate 208687 in presence of BPL
Escherichia coli [6] = assay: Antibacterial activity against Escherichia coli isolate 210737 after 18 hrs by CLSI broth microdilution method; conditions: isolate 210737, 18 h
Escherichia coli [7] = assay: Antibacterial activity against extended-spectrum beta-lactamase producing Escherichia coli isolate 106342 after 18 hrs by CLSI broth microdilution method; conditions: isolate 106342, 18 h
Klebsiella pneumoniae [8] = assay: Antibacterial activity against KPC-2 producing Klebsiella pneumoniae isolate 212232 after 18 hrs by CLSI broth microdilution method; conditions: isolate 212232, 18 h
Pseudomonas aeruginosa [9] = assay: Antibacterial activity against IMP-4 producing Pseudomonas aeruginosa isolate 212886 after 18 hrs in presence of BPL by CLSI broth microdilution method; conditions: isolate 212886, 18 h; outline: as §1
Escherichia coli [10] = assay: Selectivity index, ratio of MIC for against extended-spectrum beta-lactamase producing Escherichia coli isolate 106342 to MIC for extended-spectrum beta-lactamase producing Escherichia coli isolate 106342 in presence of BPL
Klebsiella pneumoniae [11] = assay: Antibacterial activity against KPC-2 producing Klebsiella pneumoniae isolate 209735 after 18 hrs by CLSI broth microdilution method; conditions: isolate 209735, 18 h
Klebsiella pneumoniae [12] = assay: Antibacterial activity against KPC-2 producing Klebsiella pneumoniae isolate 212229 after 18 hrs in presence of BPL by CLSI broth microdilution method; conditions: isolate 212229, 18 h; outline: as §1
Escherichia coli [13] = assay: Antibacterial activity against extended-spectrum beta-lactamase producing Escherichia coli isolate 209285 after 18 hrs by CLSI broth microdilution method; conditions: isolate 209285, 18 h
Pseudomonas aeruginosa [14] = assay: Antibacterial activity against IMP-4 producing Pseudomonas aeruginosa isolate 209321 after 18 hrs in presence of BPL by CLSI broth microdilution method; conditions: isolate 209321, 18 h; outline: as §1
Escherichia coli [15] = assay: Selectivity index, ratio of MIC for against extended-spectrum beta-lactamase producing Escherichia coli isolate 209285 to MIC for extended-spectrum beta-lactamase producing Escherichia coli isolate 209285 in presence of BPL
Escherichia coli [16] = assay: Antibacterial activity against extended-spectrum beta-lactamase producing Escherichia coli isolate 106342 after 18 hrs in presence of BPL by CLSI broth microdilution method; conditions: isolate 106342, 18 h; outline: as §1
Pseudomonas aeruginosa [17] = assay: Antibacterial activity against IMP-4 producing Pseudomonas aeruginosa isolate 212886 after 18 hrs by CLSI broth microdilution method; conditions: isolate 212886, 18 h
Pseudomonas aeruginosa [18] = assay: Antibacterial activity against IMP-4 producing Pseudomonas aeruginosa isolate 208247 after 18 hrs by CLSI broth microdilution method; conditions: isolate 208247, 18 h
Escherichia coli [19] = assay: Selectivity index, ratio of MIC for against Escherichia coli isolate 210737 to MIC for Escherichia coli isolate 210737 in presence of BPL
Escherichia coli [20] = assay: Antibacterial activity against extended-spectrum beta-lactamase producing Escherichia coli isolate 208687 after 18 hrs by CLSI broth microdilution method; conditions: isolate 208687, 18 h
Pseudomonas aeruginosa [21] = assay: Selectivity index, ratio of MIC for against IMP-4 producing Pseudomonas aeruginosa isolate 209321 to MIC for against IMP-4 producing Pseudomonas aeruginosa isolate 209321 in presence of BPL
Escherichia coli [22] = assay: Antibacterial activity against extended-spectrum beta-lactamase producing Escherichia coli isolate 212648 after 18 hrs in presence of BPL by CLSI broth microdilution method; conditions: isolate 212648, 18 h; outline: as §1
Pseudomonas aeruginosa [23] = assay: Antibacterial activity against IMP-4 producing Pseudomonas aeruginosa isolate 209321 after 18 hrs by CLSI broth microdilution method; conditions: isolate 209321, 18 h
Escherichia coli [24] = assay: Antibacterial activity against extended-spectrum beta-lactamase producing Escherichia coli isolate 212648 after 18 hrs by CLSI broth microdilution method; conditions: isolate 212648, 18 h
Klebsiella pneumoniae [25] = assay: Antibacterial activity against KPC-2 producing Klebsiella pneumoniae isolate 212232 after 18 hrs in presence of BPL by CLSI broth microdilution method; conditions: isolate 212232, 18 h; outline: as §1
Pseudomonas aeruginosa [26] = assay: Antibacterial activity against IMP-4 producing Pseudomonas aeruginosa isolate 209471 after 18 hrs in presence of BPL by CLSI broth microdilution method; conditions: isolate 209471, 18 h; outline: as §1
Escherichia coli [27] = assay: Antibacterial activity against Escherichia coli isolate 210737 after 18 hrs in presence of BPL by CLSI broth microdilution method; conditions: isolate 210737, 18 h; outline: as §1
Klebsiella pneumoniae [28] = assay: Antibacterial activity against KPC-2 producing Klebsiella pneumoniae isolate 212423 after 18 hrs by CLSI broth microdilution method; conditions: isolate 212423, 18 h
Klebsiella pneumoniae [29] = assay: Antibacterial activity against KPC-2 producing Klebsiella pneumoniae isolate 212423 after 18 hrs in presence of BPL by CLSI broth microdilution method; conditions: isolate 212423, 18 h; outline: as §1
Klebsiella pneumoniae [30] = assay: Antibacterial activity against KPC-2 producing Klebsiella pneumoniae isolate 209632 after 18 hrs in presence of BPL by CLSI broth microdilution method; conditions: isolate 209632, 18 h; outline: as §1
Klebsiella pneumoniae [31] = assay: Antibacterial activity against KPC-2 producing Klebsiella pneumoniae isolate 209632 after 18 hrs by CLSI broth microdilution method; conditions: isolate 209632, 18 h
Escherichia coli [32] = assay: Antibacterial activity against extended-spectrum beta-lactamase producing Escherichia coli isolate 209285 after 18 hrs in presence of BPL by CLSI broth microdilution method; conditions: isolate 209285, 18 h; outline: as §1
Pseudomonas aeruginosa [33] = assay: Antibacterial activity against IMP-4 producing Pseudomonas aeruginosa isolate 208247 after 18 hrs in presence of BPL by CLSI broth microdilution method; conditions: isolate 208247, 18 h; outline: as §1
Pseudomonas aeruginosa [34] = assay: Antibacterial activity against IMP-4 producing Pseudomonas aeruginosa isolate 209471 after 18 hrs by CLSI broth microdilution method; conditions: isolate 209471, 18 h
Escherichia coli [35] = assay: Antibacterial activity against extended-spectrum beta-lactamase producing Escherichia coli isolate 208687 after 18 hrs in presence of BPL by CLSI broth microdilution method; conditions: isolate 208687, 18 h; outline: as §1
Klebsiella pneumoniae [36] = assay: Antibacterial activity against KPC-2 producing Klebsiella pneumoniae isolate 212229 after 18 hrs by CLSI broth microdilution method; conditions: isolate 212229, 18 h

C=CC1[C@H](NC(=O)/C(=N\OC(c2cc(=O)c(O)cn2O)C(C)C)c2csc(N)n2)C(=O)N1S(=O)(=O)O (stereo partly specified)
32: Selectivity Index (Escherichia coli [5])
> 64 µg/mL: MIC (Klebsiella pneumoniae [1]) | MIC (Pseudomonas aeruginosa [2]) | MIC (Pseudomonas aeruginosa [3]) | MIC (Escherichia coli [6]) | MIC (Klebsiella pneumoniae [8]) | MIC (Pseudomonas aeruginosa [9]) | MIC (Klebsiella pneumoniae [11]) | MIC (Klebsiella pneumoniae [12]) | MIC (Escherichia coli [13]) | MIC (Pseudomonas aeruginosa [17]) | MIC (Pseudomonas aeruginosa [18]) | MIC (Escherichia coli [22]) | MIC (Escherichia coli [24]) | MIC (Klebsiella pneumoniae [25]) | MIC (Pseudomonas aeruginosa [26]) | MIC (Escherichia coli [27]) | MIC (Klebsiella pneumoniae [28]) | MIC (Klebsiella pneumoniae [29]) | MIC (Klebsiella pneumoniae [30]) | MIC (Klebsiella pneumoniae [31]) | MIC (Escherichia coli [32]) | MIC (Pseudomonas aeruginosa [33]) | MIC (Pseudomonas aeruginosa [34]) | MIC (Klebsiella pneumoniae [36])
1: Selectivity Index (Escherichia coli [10]) | Selectivity Index (Pseudomonas aeruginosa [21])
64 µg/mL: MIC (Escherichia coli [7]) | MIC (Pseudomonas aeruginosa [14]) | MIC (Escherichia coli [16]) | MIC (Escherichia coli [20]) | MIC (Pseudomonas aeruginosa [23])
2 µg/mL: MIC (Escherichia coli [35])
1 - 32: Selectivity Index (Escherichia coli [4]) | Selectivity Index (Escherichia coli [15]) | Selectivity Index (Escherichia coli [19])
